We go through 19 molecules from ChEMBL document CHEMBL1143989, “New anti-viral drugs for the treatment of the common cold” (Bioorg Med Chem, 2008).

By inhibition is commonly meant the drop in the measured response relative to a control, in per cent. A high value points to strong suppression.

For series [1], the target named is T1, Human rhinovirus A protease (Human rhinovirus sp.) (UniProt Q4U254).
T1 sequence (whole entry): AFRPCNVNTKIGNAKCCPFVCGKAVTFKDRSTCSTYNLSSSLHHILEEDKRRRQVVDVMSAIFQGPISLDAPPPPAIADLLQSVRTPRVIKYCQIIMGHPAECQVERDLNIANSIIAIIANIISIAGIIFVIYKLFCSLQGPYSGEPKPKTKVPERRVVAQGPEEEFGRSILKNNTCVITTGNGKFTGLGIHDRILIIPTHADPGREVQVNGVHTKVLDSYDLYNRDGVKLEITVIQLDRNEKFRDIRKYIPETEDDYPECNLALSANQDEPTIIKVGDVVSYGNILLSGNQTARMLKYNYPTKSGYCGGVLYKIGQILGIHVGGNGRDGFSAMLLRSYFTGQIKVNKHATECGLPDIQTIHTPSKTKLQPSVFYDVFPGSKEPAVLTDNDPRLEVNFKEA
Briefly: Inhibition of HRV14 3C protease in presence of dithiothreitol. As to conditions: rhinovirus B14.

In series [2] the target is T1, Human rhinovirus A protease (Human rhinovirus sp.). Briefly: Inhibition of HRV14 3C protease at 10 uM. As to conditions: rhinovirus B14. The gist of the method: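 Recombinant HRV14 3C protease at 0.7 uM with EALFQ-pNA chromogenic substrate, compound at 10 µM final, 1% DMSO final. Buffer: 25 mM Hepes pH 7.5, 150 mM NaCl, 0.12 mM DTT, 1 mM EDTA. Started by adding enzyme; A405 read at 0 and 60 min at 30 °C. Percent inhibition vs uninhibited control; duplicates, mean ± SD.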

The target is the same in series [3]. Briefly: Inhibition of HRV14 3C protease at 1 uM. To be noted: rhinovirus B14.
The target is the same in series [4]. Description: Inhibition of HRV14 3C protease at 0.1 uM. To be noted: rhinovirus B14.
Series [5] is described as follows: Inhibition of HRV 3C protease. The arrangement: species or system Human rhinovirus sp.
Series [6] has as its target T1, Human rhinovirus A protease (Human rhinovirus sp.). Description: Inhibition of HRV14 3C protease at 0.16 to 100 uM. To be noted: rhinovirus B14. The gist of the method: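 Colorimetric HRV14 3C protease assay: 0.7 uM enzyme, EALFQ-pNA substrate, Hepes pH 7.5 buffer with 0.12 mM DTT and 1 mM EDTA. Compound tested across 0.16 to 100 µM; p-nitroaniline release read at 405 nm after 60 min at 30 °C.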

Series [7] can be described thus: Cytotoxicity against human HeLa cells after 5 days. To be noted: read-out: Maximal non-toxic dose 50. In kind it is cell-based. In a few lines:
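HeLa (Ohio strain) cells plated at about 10^4 cells per ml in 24-well plates, kept at 33 °C in 3% CO2 in DMEM with 1% non-essential amino acids and 10% FCS. Exposed to decreasing compound concentrations for 5 days; viability read by neutral red uptake. MNTD50 (dose inhibiting less than 50% replication vs control) obtained by regression; triplicate.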

Series [8] addresses T1, Human rhinovirus A protease (Human rhinovirus sp.). Briefly: Inhibition of HRV14 3C protease at 1 mM. As to conditions: rhinovirus B14.
The test system of series [9] is rhinovirus B14. Briefly: Antiviral activity against HRV14. In kind it is functional, organism-based. To be noted: Rhinovirus B; read-out: ID50 (the source's name). The gist of the method:
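HeLa (Ohio) monolayers at 33 °C, 3% CO2, in DMEM with 1% non-essential amino acids and 10% FCS. Infected with HRV-14 at MOI 0.1, then decreasing compound amounts added. After 24 h, freeze-thaw; supernatant titrated under 2% nutrient agar and plaques counted after neutral red staining. ID50 derived from plaque counts.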

Series [10] has as its system Human alphaherpesvirus 2. Briefly: Antiviral activity against HSV2. In kind it is functional, organism-based.
For series [11], the system named is Influenza A virus. Description: Antiviral activity against WSN influenza A virus. In kind it is functional, organism-based. In a few lines: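 Cell-based antiviral test in the VERO/MDCK cell set, run on 24-well plates by analogy with the HeLa/rhinovirus method. Activity was scored after 48 h of incubation at 37 °C under 5% CO2.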

Values after ≈ are worked out from the molar mass of the structure shown. Active and inactive are the calls of the source. No cut-off for these calls is given here. Where only a bound is given, the exact number is not on record here.

For `NC(=O)c1cc(Cc2ccccc2)cc(C(=O)CBr)c1`, the result in series [1] was inactive. In addition, the inhibition in [2] turned out to be 68%; in series [3] it was 30%; in series [4], 0%.
Turning to `NC(=O)CCN(NC(=O)[C@H](Cc1ccccc1)NC(=O)OCc1ccccc1)C(=O)CBr`, the IC50 in [5] stood at 48 nM.
Consider `NC(=O)c1cc(C(=O)CBr)cc(C(=O)Nc2ccccc2)c1`, for which, in [1], the outcome was inactive. Besides, the inhibition was determined as 86% in series [2], 27% in [3] and 8% in [4].
Turning to `NC(=O)c1cc(Cc2ccc3ccccc3c2)cc(C(=O)C(Br)Br)c1`, the inhibition in series [2] is over 70%.
For the molecule `NC(=O)c1cccc(C(=O)C(F)(F)F)c1`, in series [6], the outcome was inactive.
Turning to `CCOC(=O)/C=C/[C@H](CCC(N)=O)CC(=O)[C@H](Cc1ccccc1)NC(=O)[C@H](CC(C)C)NC(=O)OCc1ccccc1`, in [5], the IC50 is 540 nM.
With `NC(=O)c1cccc(C(=O)CCl)c1`, in [7], the MNTC at 120 h is 3.12 µg/mL. The inhibition in series [2] is over 50%.
On to `CC(=O)N[C@@H](CC(C)C)C(=O)N[C@@H](CC(C)C)C(=O)N[C@H](C=O)CCCNC(=N)N`, for which the inhibition in series [8] was determined as 57%.
Take `NC(=O)c1cc(Cc2ccc3ccccc3c2)cc(C(=O)CBr)c1`: in [1], the result was inactive. Further, the values for the inhibition in [2], in series [3] and in series [4] were 83%, 39% and 12%, respectively.
With `NC(=O)c1cccc(C(=O)CBr)c1`, the MNTC at 120 h in series [7] was over 100 µg/mL. Also, in [1], the outcome was inactive. The inhibition in [2] was 85%; in [3] it was 23%; in series [4], 4%. For the same molecule, the IC50 in [9] came to 25 µg/mL (≈ 103 µM). Moreover, the outcome in series [10] and in [11] was Active.
For `NC(=O)c1cc(Cc2ccccc2)cc(C(=O)C(Br)Br)c1`, the outcome in series [1] was inactive. In addition, the inhibition in series [2] came out at 75%; in series [3], 27%; in series [4], 14%.
`CCOC(=O)CCn1c(=O)c2ccccc2n(CC(=O)c2ccccc2)c1=O` displayed an IC50 in series [5] of 55400 nM.
The molecule `NC(=O)c1cccc(C(=O)C(Br)Br)c1` yielded an inhibition in series [2] of over 50%.
For the molecule `NC(=O)c1cc(C(=O)CBr)cc(C(=O)Nc2ccc3ccccc3c2)c1`, the result in [1] was inactive. In addition, the figures for the inhibition in series [2], in series [3] and in series [4] were 80%, 19% and 5%, respectively.
Regarding `NC(=O)c1cc(Cc2ccccc2)cc(C(=O)CCl)c1`, the MNTC at 120 h in series [7] is 0.75 µg/mL. The outcome in series [1] was inactive. For the same molecule, the inhibition came to 91% in series [2], 79% in series [3] and 14% in series [4]. In addition, in [9], the IC50 was over 0.75 µg/mL.
Turning to `NC(=O)c1cccc(C(=O)C(Cl)Cl)c1`, the inhibition in series [2] is over 50%.
On to `CCOC(=O)/C=C/[C@H](C[C@@H]1CCNC1=O)NC(=O)[C@@H](CC(=O)[C@@H](NC(=O)c1cc(C)on1)C(C)C)Cc1ccc(F)cc1`, for which the result in [1] was inactive.
With `O=C(CBr)c1ccc2c(c1)C(=O)NC2`, the result in series [1] was inactive. Further, the figures for the inhibition in [2], in series [3] and in [4] were 70%, 25% and 0%, respectively.
Take `NC(=O)c1cc(Cc2ccc3ccccc3c2)cc(C(=O)CCl)c1`: the MNTC at 120 h in series [7] came out at 0.75 µg/mL. For the same molecule, the outcome in series [1] was inactive. Further, the inhibition in series [2] stood at 81%; in [3], 61%; in series [4], 25%. The IC50 in series [9] is over 0.75 µg/mL.
